Hits are enriched below; roughly 2.9% of the tested compounds scored in any of these assays.
RORA act: activators of orphan receptor RORA, primary screen, cell-based, luminescence | CHO-K1 Gal4-RORA LBD luciferase reporter; percent increase over mock-subtracted basal signal | 1.5% of 65,000 active | activation, % at 10 µM;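 active = activation above the mean of all tested compounds plus 3 SD, cut at about 49% in these data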;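 also: 0% = DMSO-treated RORA cells and 100% = added signal equal to DMSO minus mock-transfected cells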
Htt clearance: clearance of mutant huntingtin inclusions, primary screen, imaging, HeLa Exon1htt(103Q)mCFP, confocal imaging; aggregate imaging; zero = plate's median compound well; inhibition, % at 1.5 µM; 0.42% of 47,000 active; AID 853, 2007;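 active = inhibition of aggregate fluorescence above about 70%, also judged a hit by eye on the cell image, limit read from the data, passing the limit was not always enough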;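 also: cells exposed to compound for three days before fixation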
PKA kinase inh: inhibitors of human PKA kinase activity, primary screen, biochemical, ATP-depletion luminescence, Kemptide substrate | PKA Kemptide phosphorylation, Kinase-Glo ATP luminescence | inhibition, % at 6 µM | 0.1% of 65,000 active | AID 524, 2006;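 active = inhibition above the screen-wide mean inhibition plus 3 SD, cut at about 21% in these data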
JNK3 blocker: JNK3 kinase activity inhibitors, primary screen, biochemical, human, purified enzyme; Mitogen-activated protein kinase 10 (Homo sapiens), P53779; HTS; inhibition, % at 8 µM; 0.61% of 60,000 active; AID 746, 2007; in the data active = inhibition above about 17%;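 also: 0% = DMSO and 100% = reference inhibitor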
Target sequence (P53779 whole entry, looked up): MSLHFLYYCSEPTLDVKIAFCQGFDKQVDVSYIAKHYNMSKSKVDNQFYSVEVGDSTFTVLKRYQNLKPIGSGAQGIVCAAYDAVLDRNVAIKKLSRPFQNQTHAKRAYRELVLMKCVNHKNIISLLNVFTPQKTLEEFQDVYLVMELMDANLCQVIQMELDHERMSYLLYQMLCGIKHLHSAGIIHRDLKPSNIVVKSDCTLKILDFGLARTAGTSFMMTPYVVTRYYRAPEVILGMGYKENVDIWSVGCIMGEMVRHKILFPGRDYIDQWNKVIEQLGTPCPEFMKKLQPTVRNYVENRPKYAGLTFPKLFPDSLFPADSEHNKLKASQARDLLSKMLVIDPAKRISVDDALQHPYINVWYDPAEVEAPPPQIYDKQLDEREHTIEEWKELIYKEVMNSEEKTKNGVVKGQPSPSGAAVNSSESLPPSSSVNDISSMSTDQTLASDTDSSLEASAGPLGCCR
ROCK2 inh: inhibitors of human ROCK2 kinase, primary screen, biochemical, high-throughput, luminescence; purified ROCK2, Kinase-Glo ATP depletion luminescence; inhibition, % at 6 µM; 0.35% of 60,000 active;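 active = inhibition above the screen-wide mean inhibition plus 3 SD, cut at about 18% in these data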;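 also: plate controls were DMSO wells for no effect and Y-27632 control wells after no-enzyme background subtraction for full effect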
SF-1 act: activators of human SF-1, primary screen, cell-based, CHO-K1, Gal4-SF-1 LBD, luciferase luminescence. CHO-K1 Gal4-SF-1 LBD luciferase reporter; % increase over DMSO SF-1-specific signal. activation, % at 10 µM. 1.9% of 65,000 active. AID 522, 2006;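 active = activation above the mean activation of all tested compounds plus 3 SD, cut at about 50% in these data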
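Assay system: CHO-K1 cells co-transfected with Gal4 DBD–human SF-1 LBD, 5xGal4 luciferase reporter; doses: 10 µM only; incubation: 20 h compound exposure at 37 °C after 1 h cell settling; signal: luciferase light emission; evaluation: percent activation versus DMSO; repeats: one test per compound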
The depositor's hits bear a star; nt = not tested or not shown.

SMILES	RORA act	Htt clearance	PKA kinase inh	JNK3 blocker	ROCK2 inh	SF-1 act
O=C(NCCc1ccc(Cl)cc1)C1CCC(=O)N1Cc1ccc(F)cc1 (stereo unspecified)	nt	9	nt	nt	nt	nt
COc1ccc(-c2nn(-c3ccccc3)cc2CO)cc1OC	-7	nt	4	4	5	18
O=C(Nc1cccnc1)c1ccc(NC(=O)c2ccco2)cc1	-4	-48	8	9	3	20
CN1C(=O)CSc2ccc(NC(=O)NCc3cccnc3)cc21	-10	nt	0	5	58*	-7
Cc1cc(C)nc(-n2nc(C)cc2NC(=O)c2cccc(S(=O)(=O)N3CCOCC3)c2)n1	nt	10	nt	nt	nt	nt
CCN(CC)CCCN1C(=O)C(=O)/C(=C(/O)c2ccc3c(c2)CC(C)O3)C1c1ccncc1 (stereo unspecified)	-7	nt	2	-9	-6	0
O=C(NCc1cccnc1)C1CCCN(S(=O)(=O)c2ccccc2)C1 (stereo unspecified)	-4	28	7	1	0	7
O=C(Cc1ccccc1)NCc1nc2ccccc2[nH]1	-6	88*	0	3	2	-11
Cc1sc2c(c1C)c(=O)n(-c1ccccc1)c1nnc(C)n21	10	-31	10	2	8	10
COC(=O)c1c(C)[nH]c(C(=O)C(C)Sc2nnc(-c3cc(OC)c(OC)c(OC)c3)o2)c1C (stereo unspecified)	-5	nt	13	6	7	-6
CCCc1cc(C(=O)Nc2cccnc2)no1	14	-44	-5	2	-1	-1
O=C(NCCc1ccccc1)c1cc(-c2ccco2)on1	69*	-11	-2	6	-2	86*
Cc1cc(NC(=O)CSc2nc(C3CC3)nc3sc4c(c23)CCC(C)C4)no1 (stereo unspecified)	-9	72*	2	2	3	7
CC(=O)CSc1nnc(-c2ccc(S(=O)(=O)N3CCC(C)CC3)cc2)o1	nt	23	nt	nt	nt	nt
COc1ccc(-c2nsc3c(N4CCN(C(=O)c5ccco5)CC4)ncnc23)cc1	24	nt	9	14	4	17
Cc1ccc(NC(=O)Nc2cccs2)cc1	54*	nt	8	nt	nt	21
CCN(CC)Cc1c[nH]c2c(C(=O)OC)cccc12	25	nt	10	-6	8	9
CN(C)C=NC(=O)/C(C#N)=C1\CCc2ccccc2N1	13	-25	4	47*	4	12
COc1cc2c(C)nc3onc(-c4ccccc4)c3c2cc1OC	6	8	-3	3	-1	-5
CC1=C(C)CS(=O)N(S(=O)(=O)c2ccc(Cl)cc2)C1 (stereo unspecified)	-26	-15	8	20*	-1	-34
COc1ccc(C(C)C)cc1S(=O)(=O)n1cnc(C)c1	nt	5	nt	nt	nt	nt
Cn1c2ccccc2c2ncn(CCC3=CCCCC3)c(=O)c21	48	nt	-4	8	-2	51*
COC(=O)CSc1nc2cc(C)ccc2cc1C#N	17	11	6	-3	0	100*
O=C(NCCCn1ccnc1)Nc1ccc(Cl)c(Cl)c1	8	nt	-1	8	2	-1
Cc1ccc2nc(SCC(=O)N3CCCC3)[nH]c2c1	74*	-48	0	5	4	53*
SMILES	RORA act	Htt clearance	PKA kinase inh	JNK3 blocker	ROCK2 inh	SF-1 act
O=C(NCCC1=CCCCC1)c1ccc(CN2CCOCC2)cc1	96*	-78	-7	5	7	40
CN(C)c1ccc(-c2nn3c(C4CCCCC4)nnc3s2)cc1	-4	5	2	3	1	-16
CCOc1cccc(NC(=O)C2CCCN(S(=O)(=O)c3ccc(-n4cnnn4)cc3)C2)c1 (stereo unspecified)	-3	5	2	21*	-2	19
CNc1sc(C(=O)c2cccs2)c(N)c1-c1nc2ccccc2s1	32	nt	8	0	2	79*
COc1ccccc1Cn1c2nc3ccccc3nc2c2c(=O)n(CC(C)C)cnc21	-4	nt	3	1	8	17
Oc1cc(NCc2cccnc2)ccc1-c1nc2ccccc2o1	61*	-144	4	0	4	38
Cc1ccc(-c2cc(-c3cccc(F)c3)n[nH]2)c(O)c1	68*	nt	10	-3	9	53*
Cc1ccc(C)c(NC(=S)NCc2cccn2C)c1	nt	-11	nt	nt	nt	nt
Fc1ccccc1Cn1nnc2c(-n3ccnc3)ncnc21	-31	nt	24*	6	27*	2
O=C(Nc1ccc(Oc2ccc(NC(=O)C3CCCO3)cc2)cc1)C1CCCO1 (stereo unspecified)	-3	nt	6	-6	0	9

High-throughput results as filed in PubChem BioAssay.
